Data from ChEMBL document CHEMBL1149790, “Synthesis of some novel thiourea derivatives obtained from 5-[(4-aminophenoxy)methyl]-4-alkyl/aryl-2,4-dihydro-3H-1,2,4-triazole-3-thiones and evaluation as antiviral/anti-HIV and anti-tuberculosis agents” (Eur J Med Chem, 2008).
Values after ≈ are worked out from the molar mass of the structure shown.

Legend:
[1] = system: Respiratory syncytial virus; experiment: Antiviral activity against respiratory syncytial virus in human HeLa cells assessed as inhibition of virus-induced cytopathogenicity; format: functional
In short: (§1)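 Confluent cell monolayers (E6SM, HEL, HeLa or Vero, per line) inoculated with 100 CCID50 virus; 1 h adsorption, residual virus removed, then incubated with compound at 400, 200, 100 … µg/ml. Cytopathicity scored once complete in untreated virus controls; MIC = concentration inhibiting virus-induced cytopathicity.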

Human betaherpesvirus 5 [2] = experiment: Antiviral activity against human cytomegalovirus Davis infected HEL cells assessed as reduction in virus plaque formation; format: functional, organism-based; details: Human betaherpesvirus 5, Davis
[3] = system: Mammalian orthoreovirus 1; experiment: Antiviral activity against Reo virus 1 in african green monkey Vero cells assessed as reduction of virus-induced cytopathogenicity; format: functional; in short: as §1
Sindbis virus = experiment: Antiviral activity against Sindbis virus in african green monkey Vero cells assessed as reduction of virus-induced cytopathogenicity; format: functional; in short: as §1
Human alphaherpesvirus 3 [4] = experiment: Antiviral activity against TK+ VZV OKA infected HEL cells assessed as reduction in virus plaque formation; format: functional, organism-based; details: Human alphaherpesvirus 3, OKA
[5] = Cytotoxicity against human HeLa cells; format: cell-based
In short: (§2)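 Uninfected cell cultures exposed to test compounds alongside antiviral assays; minimum cytotoxic concentration (MCC) = concentration causing a microscopically detectable alteration of cell morphology.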

[6] = system: Vesicular stomatitis virus; experiment: Antiviral activity against in Vesicular stomatitis virus in human HEL cells assessed as reduction of virus-induced cytopathogenicity; format: functional; in short: as §1
Human betaherpesvirus 5 [7] = experiment: Antiviral activity against human cytomegalovirus AD169 infected HEL cells assessed as reduction in virus plaque formation; format: functional, organism-based; details: Human betaherpesvirus 5, AD169, HEL
Human alphaherpesvirus 2 [8] = experiment: Antiviral activity against HSV2 G in human HEL cells assessed as reduction of virus-induced cytopathogenicity; format: functional; details: Human alphaherpesvirus 2, G; in short: as §1
[9] = Cytotoxicity against human MT4 cells by MTT assay; format: cell-based
In short: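 Mock-infected MT-4 cells (6 × 10⁵ cells/ml) with serial five-fold compound dilutions in triplicate; MTT reduction read at 540 and 690 nm after 5 days, median OD of three wells; CC50 = concentration reducing OD540 of mock-infected control by 50%.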

[10] = Cytotoxicity against human HEL cells assessed as reduction of cell growth; format: cell-based
In short: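 HEL cells; CC50 = compound concentration reducing cell growth by 50%.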

Human alphaherpesvirus 2 [11] = experiment: Antiviral activity against HSV2 G in human E6SM cells assessed as reduction of virus-induced cytopathogenicity; format: functional; details: Human alphaherpesvirus 2, G; in short: as §1
Human alphaherpesvirus 1 [12] = experiment: Antiviral activity against HSV1 KOS in human HEL cells assessed as reduction of virus-induced cytopathogenicity; format: functional; details: Human alphaherpesvirus 1, KOS; in short: as §1
Human alphaherpesvirus 3 [13] = experiment: Antiviral activity against TK- VZV 07/1 infected HEL cells assessed as reduction in virus plaque formation; format: functional, organism-based; details: Human alphaherpesvirus 3, 07/1, HEL
Coxsackievirus B4 [14] = experiment: Antiviral activity against Coxsackie virus B4 in human HeLa cells assessed as inhibition of virus-induced cytopathogenicity; format: functional; details: Enterovirus B; in short: as §1
Human alphaherpesvirus 1 [15] = experiment: Antiviral activity against thymidine kinase deficient and acyclovir resistant HSV1 KOS in human HEL cells assessed as reduction of virus-induced cytopathogenicity; format: functional; details: Human alphaherpesvirus 1, KOS; in short: as §1
Human respirovirus 3 = experiment: Antiviral activity against Parainfluenza 3 virus in african green monkey Vero cells assessed as reduction of virus-induced cytopathogenicity; format: functional; in short: as §1
[16] = Cytotoxicity against human HEL cells assessed as alteration of cell morphology; format: cell-based; in short: as §2
[17] = system: Human immunodeficiency virus 2; experiment: Antiviral activity against HIV2 ROD in human MT4 cells assessed as protection against virus-induced cytopathogenicity by MTT assay; format: functional, organism-based; set-up: Activity: concentration or dose not given beside the values; details: for IC50: Human immunodeficiency virus 2, ROD, MT4
In short: (§3)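 MT-4 cells at 6 × 10⁵ cells/ml infected with HIV-1 IIIB or HIV-2 ROD at 100–300 CCID50; compounds in serial five-fold dilutions, triplicate mock- and virus-infected wells. MTT viability read at 540 and 690 nm after 5 days, median OD of three wells; EC50 = 50% protection from viral cytopathic effect.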

[18] = system: Human immunodeficiency virus 1; experiment: Antiviral activity against HIV1 3B in human MT4 cells assessed as protection against virus-induced cytopathogenicity by MTT assay; format: functional, organism-based; set-up: Activity: concentration or dose not given beside the values; details: for IC50: Human immunodeficiency virus 1, 3B, MT4; in short: as §3
[19] = Cytotoxicity against human E6SM cells; format: cell-based; details: E6SM cells; in short: as §2
[20] = system: Vesicular stomatitis virus; experiment: Antiviral activity against in Vesicular stomatitis virus in human E6SM cells assessed as reduction of virus-induced cytopathogenicity; format: functional; in short: as §1
Human alphaherpesvirus 1 [21] = experiment: Antiviral activity against thymidine kinase deficient and acyclovir resistant HSV1 KOS in human E6SM cells assessed as reduction of virus-induced cytopathogenicity; format: functional; details: Human alphaherpesvirus 1, KOS; in short: as §1
[22] = system: Vesicular stomatitis virus; experiment: Antiviral activity against vesicular stomatitis virus in human HeLa cells assessed as inhibition of virus-induced cytopathogenicity; format: functional; in short: as §1
Vero = experiment: Cytotoxicity against african green monkey Vero cells; format: cell-based; details: chlorocebus sabaeus; in short: as §2
Human alphaherpesvirus 1 [23] = experiment: Antiviral activity against HSV1 KOS in human E6SM cells assessed as reduction of virus-induced cytopathogenicity; format: functional; details: Human alphaherpesvirus 1, KOS; in short: as §1
Punta Toro virus = experiment: Antiviral activity against Punta Toro virus in african green monkey Vero cells assessed as reduction of virus-induced cytopathogenicity; format: functional; in short: as §1
Coxsackievirus B4 [24] = experiment: Antiviral activity against Coxsackie virus B4 in african green monkey Vero cells assessed as reduction of virus-induced cytopathogenicity; format: functional; details: Enterovirus B; in short: as §1

Compound | MIC [1] [µg/mL] | MIC [3] [µg/mL] | MIC (Sindbis virus) [µg/mL] | MCC [5] [µg/mL] | MIC [6] [µg/mL] | MIC (Human alphaherpesvirus 2 [8]) [µg/mL] | MIC (Human alphaherpesvirus 2 [11]) [µg/mL] | MIC (Human alphaherpesvirus 1 [12]) [µg/mL] | MIC (Coxsackievirus B4 [14]) [µg/mL] | MIC (Human alphaherpesvirus 1 [15]) [µg/mL] | MIC (Human respirovirus 3) [µg/mL] | MCC [16] [µg/mL] | MCC [19] [µg/mL] | MIC [20] [µg/mL] | MIC (Human alphaherpesvirus 1 [21]) [µg/mL] | MIC [22] [µg/mL] | Activity (Vero) | MIC (Human alphaherpesvirus 1 [23]) [µg/mL] | MIC (Punta Toro virus) [µg/mL] | MIC (Coxsackievirus B4 [24]) [µg/mL] | also measured
C=CCNC(=S)Nc1ccc(OCc2n[nH]c(=S)n2-c2ccccc2)cc1 | > 80 | > 80 | > 80 | 400 | 240 (≈ 604 µM) | 240 (≈ 604 µM) | 240 (≈ 604 µM) | 240 (≈ 604 µM) | > 80 | 240 (≈ 604 µM) | > 80 | > 400 | > 400 | 240 (≈ 604 µM) | 240 (≈ 604 µM) | > 80 | 400 µg/mL | 240 (≈ 604 µM) | > 80 | 48 (≈ 121 µM) | EC50 (Human betaherpesvirus 5 [2]): > 100 µg/mL; EC50 (Human alphaherpesvirus 3 [4]): > 100 µg/mL; EC50 (Human betaherpesvirus 5 [7]): > 100 µg/mL; CC50 [9]: 107 µg/mL (≈ 269 µM); CC50 [10]: > 50 µg/mL; EC50 (Human alphaherpesvirus 3 [13]): > 100 µg/mL; Activity [17]: 0.5%; IC50 [17]: > 103 µg/mL; Activity [18]: 1.5%; IC50 [18]: > 92.3 µg/mL
Nc1ccn(C[C@@H](CO)OCP(=O)(O)O)c(=O)n1.O.O [CIDOFOVIR] | – | – | – | – | – | – | – | – | – | – | – | > 400 | – | – | – | – | – | – | – | – | EC50 (Human betaherpesvirus 5 [2]): 0.64 µg/mL; EC50 (Human betaherpesvirus 5 [7]): 0.075 µg/mL; CC50 [10]: ≥ 18 µg/mL
CNC(=S)Nc1ccc(OCc2n[nH]c(=S)n2-c2ccccc2)cc1 | > 80 | > 80 | > 80 | 400 | > 400 | > 400 | > 400 | > 400 | > 80 | > 400 | > 80 | > 400 | > 400 | > 400 | > 400 | > 80 | 400 µg/mL | > 400 | > 80 | > 80 | EC50 (Human betaherpesvirus 5 [2]): > 100 µg/mL; EC50 (Human alphaherpesvirus 3 [4]): > 100 µg/mL; EC50 (Human betaherpesvirus 5 [7]): > 100 µg/mL; CC50 [9]: ≥ 83.5 µg/mL; CC50 [10]: > 50 µg/mL; EC50 (Human alphaherpesvirus 3 [13]): > 100 µg/mL; Activity [17]: 2%; IC50 [17]: > 113 µg/mL; Activity [18]: 0.5%; IC50 [18]: > 83.5 µg/mL
C=CCNC(=S)Nc1ccc(-c2n[nH]c(=S)n2CCCCCC)cc1 | > 16 | > 16 | > 16 | 80 | > 16 | > 16 | > 16 | > 16 | > 16 | > 16 | > 16 | 80 | 80 | > 16 | > 16 | > 16 | >= 16 ug ml-1 | > 16 | > 16 | > 16 | CC50 [9]: 10.1 µg/mL (≈ 26.8 µM); Activity [17]: 0%; IC50 [17]: > 10.1 µg/mL; Activity [18]: 4%; IC50 [18]: > 10.1 µg/mL
O=c1[nH]c(=O)n([C@H]2C[C@H](O)[C@@H](CO)O2)cc1/C=C/Br [BRIVUDINE] | > 400 | > 400 | > 400 | ≥ 400 | > 400 | 80 (≈ 240 µM) | 80 (≈ 240 µM) | 0.0768 (≈ 0.231 µM) | > 400 | > 400 | > 400 | > 400 | > 400 | > 400 | > 400 | > 400 | > 400 µg/mL | 0.0768 (≈ 0.231 µM) | > 400 | > 400 | EC50 (Human alphaherpesvirus 3 [4]): 0.02 µg/mL (≈ 0.06 µM); EC50 (Human alphaherpesvirus 3 [13]): 25 µg/mL (≈ 75 µM)
CCNC(=S)Nc1ccc(-c2n[nH]c(=S)n2C)cc1 | > 80 | > 80 | > 80 | 400 | > 400 | 240 (≈ 818 µM) | 240 (≈ 818 µM) | 240 (≈ 818 µM) | > 80 | 240 (≈ 818 µM) | > 80 | ≥ 400 | ≥ 400 | > 400 | 240 (≈ 818 µM) | > 80 | 400 µg/mL | 240 (≈ 818 µM) | > 80 | > 80 | CC50 [9]: 82.4 µg/mL (≈ 281 µM); Activity [17]: 0%; IC50 [17]: > 82.4 µg/mL; Activity [18]: 3%; IC50 [18]: > 82.4 µg/mL
